Measurements from ChEMBL document CHEMBL3244034, “Semisynthetic cephalosporins. Synthesis and structure-activity relationships of 7-(1-pyrryl)- and 7-(1-indolyl)acetamidocephalosporin derivatives” (1978).
In brackets after ≈: the same amount, converted by molar mass.

Legend:
Assay type in all cases: functional
Staphylococcus aureus [1] = experiment: Antibacterial activity against benzylpenicillin-resistant Staphylococcus aureus after 17 hrs by serial two fold dilution method
In short: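 Agar dilution MIC. Compound was serially diluted twofold in Mueller-Hinton agar. The surface was inoculated with a diluted 18-24-h broth culture […]. Plates were incubated 17 h at 37 °C. MIC was taken as the lowest concentration giving complete or virtually complete inhibition of visible growth.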

Staphylococcus aureus [2] = experiment: Antibacterial activity against Staphylococcus aureus after 17 hrs by serial two fold dilution method
In short: (§1)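 Agar dilution MIC: compound serially diluted twofold in Mueller-Hinton agar. Plate surfaces were inoculated with a suitably diluted 18-24-h broth culture and incubated 17 h at 37 °C. MIC was read as the lowest concentration giving complete or virtually complete inhibition of visible growth.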

[3] = test system: Staphylococcus epidermidis; experiment: Antibacterial activity against Staphylococcus epidermidis after 17 hrs by serial two fold dilution method; in short: as §1
Enterococcus faecalis = experiment: Antibacterial activity against Staphylococcus faecalis after 17 hrs by serial two fold dilution method; in short: as §1
Streptococcus pyogenes = experiment: Antibacterial activity against Streptococcus pyogenes after 17 hrs by serial two fold dilution method; in short: as §1
Klebsiella aerogenes = experiment: Antibacterial activity against Enterobacter aerogenes after 17 hrs by serial two fold dilution method
Enterobacter cloacae = experiment: Antibacterial activity against Enterobacter cloacae after 17 hrs by serial two fold dilution method
Escherichia coli = experiment: Antibacterial activity against Escherichia coli after 17 hrs by serial two fold dilution method; in short: as §1
Klebsiella pneumoniae = experiment: Antibacterial activity against Klebsiella pneumoniae after 17 hrs by serial two fold dilution method; in short: as §1
Proteus mirabilis = experiment: Antibacterial activity against Proteus mirabilis after 17 hrs by serial two fold dilution method; in short: as §1
Proteus vulgaris = experiment: Antibacterial activity against Proteus vulgaris after 17 hrs by serial two fold dilution method; in short: as §1
Providencia stuartii = experiment: Antibacterial activity against Providencia stuartii after 17 hrs by serial two fold dilution method; in short: as §1
Pseudomonas aeruginosa = experiment: Antibacterial activity against Pseudomonas aeruginosa after 17 hrs by serial two fold dilution method; in short: as §1
Salmonella = experiment: Antibacterial activity against Salmonella schottmuelleri after 17 hrs by serial two fold dilution method; in short: as §1
Streptococcus pneumoniae = experiment: Antibacterial activity against Streptococcus pneumoniae after 17 hrs by serial two fold dilution method; in short: as §1

Q: Which MIC (Staphylococcus aureus [1]) does the source give for `CC(=O)OCC1=C(C(=O)O)N2C(=O)[C@@H](NC(=O)Cn3cccc3C=O)[C@H]2SC1` here?
A: The MIC was 1.6 mg/L (≈ 3.93 µM).

Q: What about the MIC (Staphylococcus aureus [2]) of the same compound?
A: Its MIC is 0.8 mg/L (≈ 1.96 µM).

Q: And the MIC [3]?
A: Its MIC is 3.1 mg/L (≈ 7.61 µM).

Q: And the MIC (Enterococcus faecalis)?
A: Its MIC is over 100 mg/L.

Q: What about the MIC (Streptococcus pyogenes) of the same compound?
A: The MIC was 0.4 mg/L (≈ 0.982 µM).

Q: And the MIC (Klebsiella aerogenes)?
A: Its MIC is over 100 mg/L.

Q: And the MIC (Enterobacter cloacae)?
A: Its MIC is over 100 mg/L.

Q: And the MIC (Escherichia coli)?
A: Its MIC is 100 mg/L (≈ 245 µM).

Q: And the MIC (Klebsiella pneumoniae)?
A: The MIC was 50 mg/L (≈ 123 µM).

Q: What about the MIC (Proteus mirabilis) of the same compound?
A: The MIC was 100 mg/L (≈ 245 µM).

Q: What about the MIC (Proteus vulgaris) of the same compound?
A: The MIC was over 100 mg/L.

Q: What about the MIC (Providencia stuartii) of the same compound?
A: The MIC was over 100 mg/L.

Q: And the MIC (Pseudomonas aeruginosa)?
A: Its MIC is over 100 mg/L.

Q: And the MIC (Salmonella)?
A: Its MIC is 50 mg/L (≈ 123 µM).

Q: `Cn1nnnc1SCC1=C(C(=O)O)N2C(=O)[C@@H](NC(=O)Cn3cccc3C=O)[C@H]2SC1` was tested. Which MIC (Staphylococcus aureus [1]) did it give?
A: Its MIC is 1.6 mg/L (≈ 3.45 µM).

Q: What about the MIC (Staphylococcus aureus [2]) of the same compound?
A: The MIC was 0.8 mg/L (≈ 1.73 µM).

Q: And the MIC [3]?
A: Its MIC is 3.1 mg/L (≈ 6.69 µM).

Q: What about the MIC (Enterococcus faecalis) of the same compound?
A: Its MIC is over 100 mg/L.

Q: What about the MIC (Streptococcus pyogenes) of the same compound?
A: Its MIC is 0.2 mg/L (≈ 0.431 µM).

Q: What about the MIC (Klebsiella aerogenes) of the same compound?
A: The MIC was 100 mg/L (≈ 216 µM).

Q: And the MIC (Enterobacter cloacae)?
A: Its MIC is over 100 mg/L.

Q: And the MIC (Escherichia coli)?
A: The MIC was 12.5 mg/L (≈ 27 µM).

Q: And the MIC (Klebsiella pneumoniae)?
A: The MIC was 12.5 mg/L (≈ 27 µM).

Q: And the MIC (Proteus mirabilis)?
A: Its MIC is 50 mg/L (≈ 108 µM).

Q: What about the MIC (Proteus vulgaris) of the same compound?
A: The MIC was over 100 mg/L.

Q: What about the MIC (Providencia stuartii) of the same compound?
A: The MIC was 50 mg/L (≈ 108 µM).

Q: And the MIC (Pseudomonas aeruginosa)?
A: Its MIC is over 100 mg/L.

Q: What about the MIC (Salmonella) of the same compound?
A: Its MIC is 6.2 mg/L (≈ 13.4 µM).

Q: What does the source list for `Cc1nnc(SCC2=C(C(=O)O)N3C(=O)[C@@H](NC(=O)Cn4cccc4)[C@H]3SC2)s1`?
A: MIC (Staphylococcus aureus [1]): 0.8 mg/L (≈ 1.77 µM); MIC (Staphylococcus aureus [2]): 0.2 mg/L (≈ 0.443 µM); MIC [3]: 0.8 mg/L (≈ 1.77 µM); MIC (Enterococcus faecalis): > 100 mg/L; MIC (Streptococcus pneumoniae): 0.1 mg/L (≈ 0.221 µM); MIC (Streptococcus pyogenes): 0.1 mg/L (≈ 0.221 µM); MIC (Klebsiella aerogenes): 100 mg/L (≈ 221 µM); MIC (Enterobacter cloacae): 100 mg/L (≈ 221 µM); MIC (Escherichia coli): 12.5 mg/L (≈ 27.7 µM); MIC (Klebsiella pneumoniae): 6.2 mg/L (≈ 13.7 µM); MIC (Proteus mirabilis): 25 mg/L (≈ 55.4 µM); MIC (Proteus vulgaris): > 100 mg/L; MIC (Providencia stuartii): 25 mg/L (≈ 55.4 µM); MIC (Pseudomonas aeruginosa): > 100 mg/L; MIC (Salmonella): 6.2 mg/L (≈ 13.7 µM)

Q: Which results are given for `Cc1nnc(SCC2=C(C(=O)O)N3C(=O)[C@@H](NC(=O)Cn4ccc5ccccc54)[C@H]3SC2)s1`?
A: MIC (Staphylococcus aureus [1]): 0.2 mg/L (≈ 0.399 µM); MIC (Staphylococcus aureus [2]): 0.1 mg/L (≈ 0.199 µM); MIC [3]: 0.4 mg/L (≈ 0.797 µM); MIC (Enterococcus faecalis): > 100 mg/L; MIC (Streptococcus pneumoniae): ≤ 0.025 mg/L; MIC (Streptococcus pyogenes): 0.05 mg/L (≈ 0.0997 µM); MIC (Klebsiella aerogenes): 100 mg/L (≈ 199 µM); MIC (Enterobacter cloacae): 100 mg/L (≈ 199 µM); MIC (Escherichia coli): 50 mg/L (≈ 99.7 µM); MIC (Klebsiella pneumoniae): 50 mg/L (≈ 99.7 µM); MIC (Proteus mirabilis): 50 mg/L (≈ 99.7 µM); MIC (Proteus vulgaris): > 100 mg/L; MIC (Providencia stuartii): 25 mg/L (≈ 49.8 µM); MIC (Pseudomonas aeruginosa): > 100 mg/L; MIC (Salmonella): 25 mg/L (≈ 49.8 µM)

Q: What does the source list for `CCOC(=O)C(C(=O)N[C@@H]1C(=O)N2C(C(=O)O)=C(COC(C)=O)CS[C@H]12)n1cccc1` (stereo partly drawn)?
A: MIC (Staphylococcus aureus [1]): 6.2 mg/L (≈ 13.7 µM); MIC (Staphylococcus aureus [2]): 1.6 mg/L (≈ 3.54 µM); MIC [3]: 3.1 mg/L (≈ 6.87 µM); MIC (Enterococcus faecalis): > 100 mg/L; MIC (Streptococcus pneumoniae): 0.4 mg/L (≈ 0.886 µM); MIC (Streptococcus pyogenes): 0.4 mg/L (≈ 0.886 µM); MIC (Klebsiella aerogenes): 25 mg/L (≈ 55.4 µM); MIC (Enterobacter cloacae): 25 mg/L (≈ 55.4 µM); MIC (Escherichia coli): 25 mg/L (≈ 55.4 µM); MIC (Klebsiella pneumoniae): 25 mg/L (≈ 55.4 µM); MIC (Proteus mirabilis): 50 mg/L (≈ 111 µM); MIC (Proteus vulgaris): > 100 mg/L; MIC (Providencia stuartii): 12.5 mg/L (≈ 27.7 µM); MIC (Pseudomonas aeruginosa): > 100 mg/L; MIC (Salmonella): 25 mg/L (≈ 55.4 µM)

Q: What does the source list for `CC(=O)OCC1=C(C(=O)O)N2C(=O)[C@@H](NC(=O)Cn3cccc3)[C@H]2SC1`?
A: MIC (Staphylococcus aureus [1]): 1.6 mg/L (≈ 4.22 µM); MIC (Staphylococcus aureus [2]): 0.8 mg/L (≈ 2.11 µM); MIC [3]: 3.1 mg/L (≈ 8.17 µM); MIC (Enterococcus faecalis): > 100 mg/L; MIC (Streptococcus pneumoniae): 0.4 mg/L (≈ 1.05 µM); MIC (Streptococcus pyogenes): 0.4 mg/L (≈ 1.05 µM); MIC (Klebsiella aerogenes): > 100 mg/L; MIC (Enterobacter cloacae): > 100 mg/L; MIC (Escherichia coli): 6.2 mg/L (≈ 16.3 µM); MIC (Klebsiella pneumoniae): 6.2 mg/L (≈ 16.3 µM); MIC (Proteus mirabilis): 12.5 mg/L (≈ 32.9 µM); MIC (Proteus vulgaris): > 100 mg/L; MIC (Providencia stuartii): 50 mg/L (≈ 132 µM); MIC (Pseudomonas aeruginosa): > 100 mg/L; MIC (Salmonella): 3.1 mg/L (≈ 8.17 µM)
